Test results taken from ChEMBL document CHEMBL2010721, “Growth inhibition of Mycobacterium smegmatis by prodrugs of deoxyxylulose phosphate reducto-isomerase inhibitors, promising anti-mycobacterial agents” (Eur J Med Chem, 2012).
Values after ≈ are worked out from the molar mass of the structure shown. Active and inactive are the calls of the source. The calls are words filed in the database; no cut-off is given here.

What was measured:
[1] = test system: Mycolicibacterium smegmatis; test: Antimycobacterial activity against Mycobacterium smegmatis at 400 nmol/disc after 24 hrs by paper disc diffusion method; assay type: functional
How it was run: (§1)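 M. smegmatis (grown at 37 °C) was spread from a tenfold-diluted overnight culture on agar plates containing yeast extract, malt extract, CaCO₃ and glucose. Compounds were dissolved at 100 mM in DMSO or water, and 4 µL was put on each 6 mm disc. Isoniazid was dissolved at 7.5 mM, and 2 µL was put on each disc. Inhibition zones were read after 24 h at 37 °C.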

[2] = test system: Escherichia coli; test: Antimycobacterial activity against Escherichia coli at 400 nmol/disc after 24 hrs by paper disc diffusion method; assay type: functional, organism-based
[3] = test system: Mycolicibacterium smegmatis; test: Antimycobacterial activity against Mycobacterium smegmatis; assay type: functional
[4] = test system: Mycolicibacterium smegmatis; test: Antimycobacterial activity against Mycobacterium smegmatis at 15 nmol/disc after 24 hrs by paper disc diffusion method; assay type: functional; how it was run: as §1
[5] = test system: Mycolicibacterium smegmatis; test: Antimycobacterial activity against Mycobacterium smegmatis assessed as viability at 20 uM after 5 to 12 hrs by resazurin test; assay type: functional, organism-based
How it was run: (§2)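 A fresh M. smegmatis preculture was adjusted to McFarland 0.5. Then 0.2 mL went into 1.8 mL medium with inhibitor (final isoniazid 10–40 µM; other compound 250–1000 µM), shaken 24 h at 37 °C. Of this, 50 µL was added to 150 µL fresh medium, in duplicate, plus 0.01% resazurin. Plates were kept at 37 °C, and the blue-to-pink change was followed by eye for 12 h, with growth and sterile controls.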

[6] = test system: Mycolicibacterium smegmatis; test: Antimycobacterial activity against Mycobacterium smegmatis assessed as viability at 10 uM after 1 hr by resazurin test; assay type: functional, organism-based; how it was run: as §2
[7] = test system: Mycobacterium tuberculosis; test: Antimycobacterial activity against Mycobacterium tuberculosis; assay type: functional
[8] = test system: Escherichia coli; test: Inhibition of Escherichia coli DXR at 1 uM
[9] = test system: Mycolicibacterium smegmatis; test: Antimycobacterial activity against Mycobacterium smegmatis assessed as viability at 500 uM after 5 hrs by resazurin test; assay type: functional, organism-based; how it was run: as §2
[10] = biological target: T1, 1-deoxy-D-xylulose 5-phosphate reductoisomerase (Mycobacterium smegmatis (strain ATCC 700084 / mc(2)155)) (UniProt A0QVH7); test: Inhibition of Mycobacterium smegmatis DSM 43756 ATCC 19420 N-terminal his-tagged DXR expressed in XL1-blue Escherichia coli using NADPH and DXP as substrate at 1 uM […]; settings: Mycolicibacterium smegmatis
T1 sequence (whole entry): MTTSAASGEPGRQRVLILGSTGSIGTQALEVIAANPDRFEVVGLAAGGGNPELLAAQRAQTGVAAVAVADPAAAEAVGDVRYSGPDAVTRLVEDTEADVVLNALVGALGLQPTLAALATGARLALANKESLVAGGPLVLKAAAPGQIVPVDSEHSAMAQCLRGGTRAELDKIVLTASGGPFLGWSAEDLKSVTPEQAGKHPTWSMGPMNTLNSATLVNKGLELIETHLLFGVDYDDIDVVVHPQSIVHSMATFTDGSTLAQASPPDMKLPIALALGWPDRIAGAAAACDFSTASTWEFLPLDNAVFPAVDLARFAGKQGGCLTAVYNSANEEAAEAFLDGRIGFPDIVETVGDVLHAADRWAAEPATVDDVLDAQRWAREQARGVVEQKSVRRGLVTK

[11] = test system: Mycolicibacterium smegmatis; test: Antimycobacterial activity against Mycobacterium smegmatis assessed as viability at 250 uM after 15 mins by resazurin test; assay type: functional, organism-based; how it was run: as §2
[12] = biological target: T2, 1-deoxy-D-xylulose 5-phosphate reductoisomerase (Mycobacterium smegmatis (strain ATCC 700084 / mc(2)155), UniProt A0QVH7); test: Inhibition of Mycobacterium smegmatis DXR; parameters: species or system Mycolicibacterium smegmatis
T2 sequence (A0QVH7 whole entry): T1 sequence (whole entry)
How it was run: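 His-tagged M. smegmatis DXR (N-terminal tag, expressed in E. coli, Ni2+ column purified) was pre-incubated with inhibitor and 0.15 mM NADPH for 2 min at 37 °C in 50 mM Tris/HCl pH 7.5, 3 mM MgCl2, 2 mM DTT. Reaction started with 0.5 mM DXP; initial rates from NADPH absorbance decrease at 340 nm. IC50 from residual activity versus log inhibitor concentration; mean of two independent determinations.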

[13] = biological target: T2, 1-deoxy-D-xylulose 5-phosphate reductoisomerase (Mycobacterium smegmatis (strain ATCC 700084 / mc(2)155), UniProt A0QVH7); test: Inhibition of Mycobacterium smegmatis DSM 43756 ATCC 19420 N-terminal his-tagged DXR expressed in XL1-blue Escherichia coli using NADPH and DXP as substrate preincubated for 2 mins […]; parameters: species or system Mycolicibacterium smegmatis
How it was run: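 N-terminal His-tagged M. smegmatis DXR, Ni²⁺-purified and kept in glycerol/NaCl buffer. Assay at 37 °C in 50 mM Tris/HCl pH 7.5 with 3 mM MgCl₂, 2 mM DTT, 0.15 mM NADPH and 0.5 mM DXP. Enzyme and inhibitor were preincubated 2 min with NADPH, then DXP started the reaction. Initial rates were read as A340 decrease. Inhibitor range was 0.1–0.6 or 0.2–2 µM. IC50 came from residual activity vs log concentration, mean of two determinations.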

Compound	growth inhibition (GI) [1]	growth inhibition (GI) [2]	IC50 [13] [nM]	also measured
CCCC(=O)OCOP(=O)(CCCN(O)C=O)OCOC(=O)CCC	inactive	inactive	–	–
CCCC(=O)OCOP(=O)(CCCC(=O)NO)OCOC(=O)CCC	inactive	inactive	–	–
NNC(=O)c1ccncc1 [ISONIAZID]	–	–	–	MIC [3]: 10 µM (≈ 1.37 µg/mL); diameter of the inhibition zone (DIZ) [4]: 29 mm; growth inhibition (GI) [5]: inactive; growth inhibition (GI) [6]: inactive; MIC [7]: 7 µg/mL (≈ 51 µM)
CCCC(=O)OCOP(=O)(CCCC(=O)N(C)O)OCOC(=O)CCC	–	inactive	–	diameter of the inhibition zone (DIZ) [1]: 23 mm; MIC [3]: 250 µM (≈ 99.3 µg/mL); inhibition [8]: inactive; growth inhibition (GI) [9]: Active; inhibition [10]: inactive; growth inhibition (GI) [11]: inactive
O=CN(O)CCCP(=O)(O)O [FOSMIDOMYCIN]	inactive	–	510	IC50 [12]: 80 nM
CN(O)C(=O)CCCP(=O)(O)O	inactive	–	410	–
CC(=O)N(O)CCCP(=O)(O)O [FR-900098]	inactive	–	320	–
O=C(CCCP(=O)(OCOC(=O)c1ccccc1)OCOC(=O)c1ccccc1)NO	inactive	inactive	–	–
CC(C)(C)C(=O)OCOP(=O)(CCCC(=O)NO)OCOC(=O)C(C)(C)C	inactive	inactive	–	–
CCCC(=O)OCOP(=O)(CCCN(O)C(C)=O)OCOC(=O)CCC	inactive	inactive	–	inhibition [8]: inactive; inhibition [10]: inactive
CN(O)C(=O)CCCP(=O)(OCOC(=O)c1ccccc1)OCOC(=O)c1ccccc1	–	inactive	–	diameter of the inhibition zone (DIZ) [1]: 11 mm; MIC [7]: 25 µg/mL (≈ 53.7 µM)
O=C(CCCP(=O)(O)O)NO	inactive	–	1480	–
CN(O)C(=O)CCCP(=O)(OCOC(=O)C(C)(C)C)OCOC(=O)C(C)(C)C	–	inactive	–	diameter of the inhibition zone (DIZ) [1]: 15 mm; MIC [7]: 50 µg/mL (≈ 118 µM)
